The target in series [1] is Cytochrome P450 2C19 (Homo sapiens, UniProt P33261). As to the kind of experiment: Activity of human CYP2C19 expressed in microsomes isolated from baculovirus infected insect cell assessed as enzyme-mediated 5-hydroxy-5-(4-((6-methoxy-1-methyl-1H-benzo[d]imidazol-2-yl)methoxy)benzyl)thiazolidine-2,4-dione formation at 20 uM after 2 hrs by radio-HPLC/LC-MS/MS analysis in presence of NADPH-generating system and NADPH-generating system/SAM. It is filed as ADME. Put shortly:
(§1)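 Baculovirus/insect-cell microsomes expressing single human CYPs, 1 mg/ml protein, with 50 mM potassium phosphate (pH 7.4) or 100 mM Tris-HCl (pH 7.5). NADPH-generating system: 2 mM NADP⁺, 20 mM glucose 6-phosphate, 2 units/ml G6PDH, 10 mM MgCl₂. [¹⁴C]rivoglitazone at 20 μM, 2 h at 37°C with shaking. Control used insect-cell control supersomes. Stopped with acetonitrile; supernatant concentrated under nitrogen; metabolites analysed by radio-HPLC, LC-MS and LC-MS/MS.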

In series [2] the test system is Liver microsome. Briefly: Drug metabolism in human liver microsomes assessed as formation of 2-((4-((2,4-dioxothiazolidin-5-yl)methyl)phenoxy)methyl)-1-methyl-1H-benzo[d]imidazol-6-yl hydrogen sulfate at 20 uM by radio-HPLC/LC-MS/MS analysis. It is filed as ADME. Background: Liver microsomes are vesicles of endoplasmic reticulum, rich in cytochrome P450 enzymes.
Series [3] has as its target T1, UDP-glucuronosyltransferase 2B15 (Homo sapiens, UniProt P54855).
T1 sequence (P54855 whole entry): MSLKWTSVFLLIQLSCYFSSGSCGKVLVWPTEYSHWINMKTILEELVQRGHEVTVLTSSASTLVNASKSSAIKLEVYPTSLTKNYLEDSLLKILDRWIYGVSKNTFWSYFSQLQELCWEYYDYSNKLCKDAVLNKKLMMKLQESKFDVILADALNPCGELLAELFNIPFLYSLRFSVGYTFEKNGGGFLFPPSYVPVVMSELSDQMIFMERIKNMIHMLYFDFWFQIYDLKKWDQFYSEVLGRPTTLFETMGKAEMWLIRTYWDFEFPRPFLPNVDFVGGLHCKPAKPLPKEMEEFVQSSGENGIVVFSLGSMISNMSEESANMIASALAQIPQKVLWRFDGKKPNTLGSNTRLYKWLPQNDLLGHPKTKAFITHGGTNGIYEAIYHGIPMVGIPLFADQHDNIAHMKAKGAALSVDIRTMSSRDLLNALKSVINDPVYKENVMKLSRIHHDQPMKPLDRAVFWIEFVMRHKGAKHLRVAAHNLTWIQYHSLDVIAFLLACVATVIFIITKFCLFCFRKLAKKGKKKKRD
As to the kind of experiment: Activity of human UGT2B15 expressed in microsomes isolated from baculovirus infected insect cell assessed as enzyme-mediated 2-mercapto-3-(4-((6-methoxy-1-methyl-1H-benzo[d]imidazol-2-yl)methoxy)phenyl)propanoic acid formation at 20 uM after 4 hrs by radio-HPLC/LC-MS/MS analysis in presence of UDPGA. It is filed as ADME.

The target in series [4] is Cytochrome P450 2D6 (Homo sapiens, UniProt P10635). Briefly: Activity of human CYP2D6 expressed in microsomes isolated from baculovirus infected insect cell assessed as enzyme-mediated 2-mercapto-3-(4-((6-methoxy-1-methyl-1H-benzo[d]imidazol-2-yl)methoxy)phenyl)propanoic acid formation at 20 uM after 2 hrs by radio-HPLC/LC-MS/MS analysis in presence of NADPH-generating system. It is filed as ADME. The method in brief:
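Baculovirus-insect-cell microsomes expressing the human CYP (1 mg/ml protein) were incubated with [14C]rivoglitazone (20 μM) in 50 mM potassium phosphate (pH 7.4) or 100 mM Tris-HCl (pH 7.5) with an NADPH-generating system (2 mM NADP+, 20 mM glucose 6-phosphate, 2 units/ml G6PDH, 10 mM MgCl2) for 2 h at 37°C. Insect-cell control supersomes served as the control. Reactions were stopped with acetonitrile, and the concentrated supernatants were analysed by radio-HPLC, LC-MS and LC-MS/MS.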

Series [5] can be described thus: Drug metabolism in rat hepatocytes assessed as formation of 3-(4-((6-methoxy-1-methyl-1H-benzo[d]imidazol-2-yl)methoxy)phenyl)-2-(methylsulfinyl)propanamide at 30 uM after 3 hrs by radio-HPLC/LC-MS/MS analysis in presence of NADPH-generating system/SAM. The format is ADME, cell-based, Hepatocyte.
For series [6], the system named is Liver microsome. As to the kind of experiment: Drug metabolism in human liver microsomes assessed as formation of 2-mercapto-3-(4-((6-methoxy-1-methyl-1H-benzo[d]imidazol-2-yl)methoxy)phenyl)propanoic acid at 20 uM after 2 to 4 hrs by radio-HPLC/LC-MS/MS analysis in presence of UDPGA, UDPGA/SAM and NADPH-generating system. The format is ADME.
Series [7] can be described thus: Drug metabolism in cynomolgus monkey liver microsomes assessed as formation of 5-(4-((6-methoxy-1H-benzo[d]imidazol-2-yl)methoxy)benzyl)thiazolidine-2,4-dione at 20 uM after 2 hrs by radio-HPLC/LC-MS/MS analysis in presence of NADPH-generating system and NADPH-generating system/SAM. It is filed as ADME, Macaca fascicularis.
In series [8] the target is T2, Cytochrome P450 2C8 (Homo sapiens, UniProt P10632).
T2 sequence (P10632 whole entry): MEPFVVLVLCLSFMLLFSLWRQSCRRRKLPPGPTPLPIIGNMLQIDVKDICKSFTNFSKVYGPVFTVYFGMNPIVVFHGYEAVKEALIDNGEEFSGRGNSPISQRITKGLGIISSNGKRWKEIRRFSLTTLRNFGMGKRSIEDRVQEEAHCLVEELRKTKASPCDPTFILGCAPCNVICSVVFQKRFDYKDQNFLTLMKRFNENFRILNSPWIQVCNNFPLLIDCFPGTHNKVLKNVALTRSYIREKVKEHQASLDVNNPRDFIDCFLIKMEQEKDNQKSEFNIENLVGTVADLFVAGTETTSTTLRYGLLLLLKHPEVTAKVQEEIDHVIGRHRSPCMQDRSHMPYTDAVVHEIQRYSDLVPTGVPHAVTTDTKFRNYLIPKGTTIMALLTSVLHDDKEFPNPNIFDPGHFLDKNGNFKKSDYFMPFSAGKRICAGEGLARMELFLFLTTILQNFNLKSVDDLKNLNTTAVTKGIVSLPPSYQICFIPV
Briefly: Activity of human CYP2C8 expressed in microsomes isolated from baculovirus infected insect cell assessed as enzyme-mediated compound formation treated with [14C]-rivoglitazone at 20 uM after 2 hrs by radio-HPLC/LC-MS/MS analysis in presence of NADPH-generating system. The format is ADME. The method in brief: as §1

This passage reports Drug metabolism results from ChEMBL document CHEMBL3526048, “In vitro metabolism of rivoglitazone, a novel peroxisome proliferator-activated receptor γ agonist, in rat, monkey, and human liver microsomes and freshly isolated hepatocytes” (Drug Metab Dispos, 2011).

Cytochrome P450 2D6, sequence (P10635 whole entry): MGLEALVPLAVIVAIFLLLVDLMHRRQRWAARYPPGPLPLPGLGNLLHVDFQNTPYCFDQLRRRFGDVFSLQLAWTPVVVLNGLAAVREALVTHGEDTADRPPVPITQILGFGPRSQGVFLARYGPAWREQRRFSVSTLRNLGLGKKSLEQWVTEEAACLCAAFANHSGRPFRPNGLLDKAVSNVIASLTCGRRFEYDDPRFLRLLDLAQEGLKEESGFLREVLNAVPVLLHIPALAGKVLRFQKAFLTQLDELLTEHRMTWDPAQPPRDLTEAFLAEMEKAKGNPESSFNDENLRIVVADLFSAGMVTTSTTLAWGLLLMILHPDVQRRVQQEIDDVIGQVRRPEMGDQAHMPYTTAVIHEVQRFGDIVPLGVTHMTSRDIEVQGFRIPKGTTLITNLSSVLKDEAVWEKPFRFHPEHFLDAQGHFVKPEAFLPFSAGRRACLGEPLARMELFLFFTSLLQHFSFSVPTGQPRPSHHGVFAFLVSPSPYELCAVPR
Cytochrome P450 2C19, sequence (P33261 whole entry): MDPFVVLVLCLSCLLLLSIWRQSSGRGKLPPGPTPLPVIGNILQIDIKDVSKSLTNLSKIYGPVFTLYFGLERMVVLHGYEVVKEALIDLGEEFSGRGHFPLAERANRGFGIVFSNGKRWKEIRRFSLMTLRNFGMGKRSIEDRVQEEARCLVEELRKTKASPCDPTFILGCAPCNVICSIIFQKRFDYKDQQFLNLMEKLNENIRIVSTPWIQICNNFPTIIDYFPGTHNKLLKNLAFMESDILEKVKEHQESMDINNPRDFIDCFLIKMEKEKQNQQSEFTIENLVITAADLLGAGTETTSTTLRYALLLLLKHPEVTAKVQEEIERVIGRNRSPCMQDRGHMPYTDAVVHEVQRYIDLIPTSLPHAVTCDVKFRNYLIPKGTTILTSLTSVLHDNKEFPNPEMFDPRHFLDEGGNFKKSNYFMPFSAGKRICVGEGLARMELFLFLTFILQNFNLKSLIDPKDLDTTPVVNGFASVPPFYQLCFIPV

Regarding `COc1ccc2nc(COc3ccc(C[14CH]4SC(=O)NC4=O)cc3)n(C)c2c1.Cl` (racemic), the Drug metabolism result in series [1] was “metabolite_detected”; in series [2], “metabolite_not_detected”; in series [3] it was “metabolite_not_detected”; in series [4] it was “metabolite_detected”; in series [5], “metabolite_detected”; in series [6], “metabolite_detected”. Moreover, the Drug metabolism result in series [7] is given as “metabolite_detected”.

As to `COc1ccc2nc(COc3ccc(CC(S)C(=O)O)cc3)n(C)c2c1` (stereo not drawn), the Drug metabolism entry in series [8] was “metabolite_detected”.
